ChEMBL document CHEMBL4190252, “Synthesis, antitumor activity and CDK1 inhibiton of new thiazole nortopsentin analogues” (Eur J Med Chem, 2017)
Active and inactive are the calls of the source. The calls are words filed in the database; no cut-off is given here.

Assays:
MCF7 [1] = test: Induction of apoptosis in human MCF7 cells assessed as viable cells at 5 x 10^-8 M after 72 hrs by Annexin V/propidium iodide double staining-based flow cytometry (reference value: 98.9%); assay type: functional; conditions: MCF7, 72 h, read-out: Activity
How it was run: (§1)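 MCF-7 cells were grown in RPMI with 10% FBS, 2 mM L-glutamine and antibiotics at 37 °C in 5% CO2. They were seeded at 2.0 x 10^5 cells/cm2 in triplicate, left to adhere overnight, then treated for 72 h; DMSO 0.1% served as vehicle. Trypsinised cells at 2.0 x 10^5/mL were stained with annexin V-FITC and PI for 15 min at room temperature in the dark. At least 1.0 x 10^4 cells were gated into viable, early apoptotic, late apoptotic and necrotic quadrants.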

CCRF-CEM = test: Growth inhibition of human CCRF-CEM cells incubated for 48 hrs by sulforhodamine B assay; assay type: functional
How it was run: (§2)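 NCI full panel screen: five 10-fold dilutions (10^-4–10^-8 M). GI50 is the molar concentration giving 50% inhibition of net cell growth.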

K562 = test: Growth inhibition of human K562 cells incubated for 48 hrs by sulforhodamine B assay; assay type: functional; conditions: K562, 48 h; how it was run: as §2
RPMI-8226 = test: Growth inhibition of human RPMI8226 cells incubated for 48 hrs by sulforhodamine B assay; assay type: functional; conditions: RPMI-8226, 48 h; how it was run: as §2
EKVX = test: Growth inhibition of human EKVX cells incubated for 48 hrs by sulforhodamine B assay; assay type: functional; how it was run: as §2
HOP-92 = test: Growth inhibition of human HOP92 cells incubated for 48 hrs by sulforhodamine B assay; assay type: functional; conditions: HOP-92, 48 h; how it was run: as §2
NCI-H23 = test: Growth inhibition of human NCI-H23 cells incubated for 48 hrs by sulforhodamine B assay; assay type: functional; conditions: NCI-H23, 48 h; how it was run: as §2
NCI-H322M = test: Growth inhibition of human NCI-H322M cells incubated for 48 hrs by sulforhodamine B assay; assay type: functional; how it was run: as §2
NCI-H460 = test: Growth inhibition of human NCI-H460 cells incubated for 48 hrs by sulforhodamine B assay; assay type: functional; conditions: NCI-H460, 48 h; how it was run: as §2
NCI-H522 = test: Growth inhibition of human NCI-H522 cells incubated for 48 hrs by sulforhodamine B assay; assay type: functional; conditions: NCI-H522, 48 h; how it was run: as §2
HCT-116 = test: Growth inhibition of human HCT116 cells incubated for 48 hrs by sulforhodamine B assay; assay type: functional; conditions: HCT-116, 48 h; how it was run: as §2
HT-29 = test: Growth inhibition of human HT-29 cells incubated for 48 hrs by sulforhodamine B assay; assay type: functional; conditions: HT-29, 48 h; how it was run: as §2
SF-539 = test: Growth inhibition of human SF539 cells incubated for 48 hrs by sulforhodamine B assay; assay type: functional; conditions: SF-539, 48 h; how it was run: as §2
U-251 = test: Growth inhibition of human U251 cells incubated for 48 hrs by sulforhodamine B assay; assay type: functional; conditions: U-251, 48 h
How it was run: (§3)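 NCI full-panel human tumour cell screen. Cells were exposed to five 10-fold dilutions from 10^-4 to 10^-8 M. GI50 is the molar concentration giving 50% inhibition of net cell growth, and a mean graph midpoint was calculated across the panel.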

LOX IMVI = test: Growth inhibition of human LOXIMVI cells incubated for 48 hrs by sulforhodamine B assay; assay type: functional; how it was run: as §2
M14 = test: Growth inhibition of human M14 cells incubated for 48 hrs by sulforhodamine B assay; assay type: functional; conditions: M14, 48 h; how it was run: as §2
MDA-MB-435 = test: Growth inhibition of human MDA-MB-435 cells incubated for 48 hrs by sulforhodamine B assay; assay type: functional; conditions: MDA-MB-435, 48 h; how it was run: as §2
SK-MEL-28 = test: Growth inhibition of human SK-MEL-28 cells incubated for 48 hrs by sulforhodamine B assay; assay type: functional; conditions: SK-MEL-28, 48 h; how it was run: as §3
SK-MEL-5 = test: Growth inhibition of human SK-MEL-5 cells incubated for 48 hrs by sulforhodamine B assay; assay type: functional; conditions: SK-MEL-5, 48 h; how it was run: as §3
UACC-62 = test: Growth inhibition of human UACC62 cells incubated for 48 hrs by sulforhodamine B assay; assay type: functional; conditions: UACC-62, 48 h; how it was run: as §3
OVCAR-4 = test: Growth inhibition of human OVCAR4 cells incubated for 48 hrs by sulforhodamine B assay; assay type: functional; conditions: OVCAR-4, 48 h; how it was run: as §2
CAKI-1 = test: Growth inhibition of human Caki1 cells incubated for 48 hrs by sulforhodamine B assay; assay type: functional; conditions: CAKI-1, 48 h; how it was run: as §2
PC-3 = test: Growth inhibition of human PC3 cells incubated for 48 hrs by sulforhodamine B assay; assay type: functional; conditions: PC-3, 48 h; how it was run: as §2
DU-145 = test: Growth inhibition of human DU145 cells incubated for 48 hrs by sulforhodamine B assay; assay type: functional; conditions: DU-145, 48 h; how it was run: as §2
MCF7 [2] = test: Growth inhibition of human MCF7 cells incubated for 48 hrs by sulforhodamine B assay; assay type: functional; conditions: MCF7, 48 h; how it was run: as §2
MDA-MB-231 = test: Growth inhibition of human MDA-MB-231 cells incubated for 48 hrs by sulforhodamine B assay; assay type: functional; conditions: MDA-MB-231, 48 h; how it was run: as §2
BT-549 = test: Growth inhibition of human BT549 cells incubated for 48 hrs by sulforhodamine B assay; assay type: functional; conditions: BT-549, 48 h; how it was run: as §2
MDA-MB-468 = test: Growth inhibition of human MDA-MB-468 cells incubated for 48 hrs by sulforhodamine B assay; assay type: functional; conditions: MDA-MB-468, 48 h; how it was run: as §2
MCF7 [3] = test: Cell cycle arrest in human MCF7 cells assessed as increase in accumulation at G2/M phase at GI50 concentration after 48 hrs by propidium iodide-staining based flow cytometry; assay type: functional
How it was run: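 Cells were trypsinized, washed in cold PBS, and 1 x 10^6 cells stained with 20 µg/ml PI plus 200 µg/ml RNase for 30 min at room temperature in the dark. At least 1x 10^4 cells were analysed by flow cytometry. Mean±SD of three experiments in triplicate.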

Caco-2 [4] = test: Cytotoxicity against human Caco2 cells assessed as reduction in cell viability after 72 hrs by MTT assay; assay type: cell-based; conditions: caco-2, 72 h
How it was run: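 Caco-2 cells grown in RPMI with 10% FBS and L-glutamine, then treated 15 days after confluence, once differentiated into normal intestinal-like cells. Seeded at 2 × 10^4 cells/well and exposed 72 h to 5–100 µM, DMSO 0.1% vehicle. MTT 2 h at 37 °C, formazan in DMSO, absorbance 570 nm. Vehicle control = 100%; LC50 from viability-versus-concentration plot. At least three experiments in triplicate.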

Caco-2 [5] = test: Cytotoxicity against human Caco2 cells assessed as reduction in cell survival at 25 to 100 uM after 72 hrs by MTT assay; assay type: cell-based; conditions: caco-2, 72 h
How it was run: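 Caco-2 cells, differentiated 15 days post-confluence, seeded at 2 x 10^4 cells/well and treated 72 h with 5–100 µM compound. MTT added (5 mg/mL in FBS-free medium), 2 h at 37 °C, formazan dissolved in DMSO, absorbance at 570 nm. Viability relative to vehicle control (100%); LC50 taken from the viability-concentration plot. At least three experiments in triplicate.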

MCF7 [6] = test: Induction of apoptosis in human MCF7 cells assessed as early apoptotic cells at 2 x 10^-6 M after 72 hrs by Annexin V/propidium iodide double staining-based flow cytometry (reference value: 1%); assay type: functional; how it was run: as §1
MCF7 [7] = test: Induction of apoptosis in human MCF7 cells assessed as late apoptotic cells at 2 x 10^-6 M after 72 hrs by Annexin V/propidium iodide double staining-based flow cytometry (reference value: 0%); assay type: functional; how it was run: as §1

SMILES	GI50 (K562)	GI50 (EKVX)	GI50 (HOP-92)	GI50 (NCI-H23)	GI50 (NCI-H322M)	GI50 (NCI-H460)	GI50 (NCI-H522)	GI50 (HCT-116)	GI50 (HT-29)	GI50 (SF-539)	GI50 (U-251)	GI50 (LOX IMVI)	GI50 (M14)	GI50 (MDA-MB-435)	GI50 (SK-MEL-28)	GI50 (SK-MEL-5)	GI50 (UACC-62)	GI50 (OVCAR-4)	GI50 (CAKI-1)	GI50 (PC-3)	further results
COCCn1cc(-c2nc(-c3c[nH]c4ncccc34)cs2)c2cc(OC)ccc21	4.79 µM	0.07 µM	0.99 µM	1.63 µM	1.95 µM	1.32 µM	5.18 µM	4.55 µM	4.31 µM	3.99 µM	4.43 µM	3.69 µM	5.82 µM	6.41 µM	7.39 µM	5.53 µM	5.98 µM	0.03 µM	4.36 µM	4.22 µM	viability at 0.05 µM (MCF7 [1]): 45.8%; GI50 (CCRF-CEM): 6.7 µM; GI50 (RPMI-8226): 7.09 µM; GI50 (DU-145): 4.28 µM; GI50 (MCF7 [2]): 0.05 µM; GI50 (MDA-MB-231): 2.02 µM; GI50 (BT-549): 2.38 µM; GI50 (MDA-MB-468): 0.03 µM; Activity (MCF7 [3]): Active; LC50 (Caco-2 [4]): < 100 µM; Activity (Caco-2 [5]): Non-Toxic
COCCn1cc(-c2csc(-c3c[nH]c4ccc(F)cc34)n2)c2cccnc21	2.12 µM	1.98 µM	6.29 µM	3.88 µM	> 100 µM	3.38 µM	2.19 µM	3.77 µM	2.9 µM	8.86 µM	5.14 µM	3.44 µM	3.14 µM	0.9 µM	7.72 µM	2.69 µM	6.78 µM	2.59 µM	9.54 µM	5.06 µM	GI50 (DU-145): 18.8 µM; GI50 (MCF7 [2]): 2.09 µM; GI50 (MDA-MB-231): 2.59 µM; GI50 (BT-549): 4.26 µM; GI50 (MDA-MB-468): 2.44 µM; Activity (MCF7 [6]): 29.2%; Activity (MCF7 [7]): 0%; Activity (MCF7 [3]): Active; LC50 (Caco-2 [4]): 96.1 µM; Activity (Caco-2 [5]): Toxic
COCCn1cc(-c2csc(-c3c[nH]c4ccccc34)n2)c2cccnc21	2.8 µM	2 µM	14.9 µM	4.58 µM	> 100 µM	3.4 µM	2.07 µM	3.63 µM	3.19 µM	5.91 µM	6.12 µM	3.96 µM	3.22 µM	0.86 µM	8.19 µM	3.22 µM	4.58 µM	1.76 µM	8.36 µM	6.81 µM	GI50 (CCRF-CEM): > 100 µM; GI50 (DU-145): 15.4 µM; GI50 (MCF7 [2]): 1.74 µM; GI50 (MDA-MB-231): 5.05 µM; GI50 (BT-549): 4.45 µM; GI50 (MDA-MB-468): 0.97 µM; Activity (MCF7 [6]): 46.5%; Activity (MCF7 [7]): 0%; Activity (MCF7 [3]): Active; LC50 (Caco-2 [4]): 71.4 µM; Activity (Caco-2 [5]): Toxic
COCCn1cc(-c2csc(-c3c[nH]c4ccc(Br)cc34)n2)c2cccnc21	3.6 µM	2.05 µM	4.39 µM	3.21 µM	11.8 µM	3.07 µM	2.17 µM	3.84 µM	3.36 µM	7.34 µM	6.18 µM	2.67 µM	3.27 µM	4.12 µM	4.79 µM	3.24 µM	4.2 µM	2.74 µM	5.21 µM	3.68 µM	GI50 (RPMI-8226): 5.14 µM; GI50 (MCF7 [2]): 1.79 µM; GI50 (MDA-MB-231): 2.65 µM; GI50 (BT-549): 4.8 µM; GI50 (MDA-MB-468): 2.34 µM; Activity (MCF7 [6]): 36.3%; Activity (MCF7 [7]): 0%; LC50 (Caco-2 [4]): 83.3 µM; Activity (Caco-2 [5]): Toxic
